Experimental data reported in ChEMBL document CHEMBL1759915, “Synthesis and anticancer effects of some novel pyrazolo[3,4-d]pyrimidine derivatives by generating reactive oxygen species in human breast adenocarcinoma cells” (Eur J Med Chem, 2011).
Values after ≈ are worked out from the molar mass of the structure shown.

Experiments:
MCF7 [1] = assay: Effect on SOD level in human MCF7 cells assessed per mg protein at 2 ug/ml after 24 hrs (reference value: 27.61+/- 3.72 U/mg of protein); type: functional
MCF7 [2] = assay: Effect on CAT level in human MCF7 cells assessed per mg protein at 2 ug/ml after 24 hrs (reference value: 7.90+/- 0.67 U/mg of protein); type: functional
MCF7 [3] = assay: Effect on RNA level in human MCF7 cells assessed per 10 '6 cells at 10 ug/ml after 24 hrs (reference value: 11.50 +/- 0.70 ug/10^6 cells); type: functional
Summary of the method: (§1)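 After 24 h exposure of MCF-7 cells to compound at 2, 5, 10 or 20 µg/ml at 37 °C, nucleic acids were precipitated from cell homogenates. DNA was extracted and assayed by the Zhou et al. method, and RNA by a kit-derived procedure. Results given per 10⁶ cells as means ± S.E. of four experiments versus untreated control.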

MCF7 [4] = assay: Effect on CAT level in human MCF7 cells assessed per mg protein at 20 ug/ml after 24 hrs (reference value: 7.90+/- 0.67 U/mg of protein); type: functional
MCF7 [5] = assay: Effect on glutathione level in human MCF7 cells assessed per mg protein at 5 ug/ml by Ellman method after 24 hrs (reference value: 39.82 +/- 4.20 nmol/mg of protein); type: functional
MCF7 [6] = assay: Effect on CAT level in human MCF7 cells assessed per mg protein at 5 ug/ml after 24 hrs (reference value: 7.90+/- 0.67 U/mg of protein); type: functional
MCF7 [7] = assay: Effect on hydrogen peroxide level in human MCF7 cells assessed per mg protein at 5 ug/ml by Wolf's method after 24 hrs (reference value: 12.50 +/- 1.54 nmol/mg of protein); type: functional
MCF7 [8] = assay: Decrease in CAT level in human MCF7 cells; type: functional, cell-based
MCF7 [9] = assay: Effect on RNA level in human MCF7 cells assessed per 10 '6 cells at 5 ug/ml after 24 hrs (reference value: 11.50 +/- 0.70 ug/10^6 cells); type: functional; summary of the method: as §1
MCF7 [10] = assay: Effect on DNA level in human MCF7 cells assessed per 10 '6 cells at 10 ug/ml after 24 hrs (reference value: 6.80 +/- 0.70 ug/10^6 cells); type: functional; summary of the method: as §1
MCF7 [11] = assay: Effect on SOD level in human MCF7 cells assessed per mg protein at 10 ug/ml after 24 hrs (reference value: 27.61+/- 3.72 U/mg of protein); type: functional
MCF7 [12] = assay: Effect on glutathione level in human MCF7 cells assessed per mg protein at 20 ug/ml by Ellman method after 24 hrs (reference value: 39.82 +/- 4.20 nmol/mg of protein); type: functional
MCF7 [13] = assay: Effect on DNA level in human MCF7 cells assessed per 10 '6 cells at 2 ug/ml after 24 hrs (reference value: 6.80 +/- 0.70 ug/10^6 cells); type: functional; summary of the method: as §1
MCF7 [14] = assay: Effect on glutathione peroxidase level in human MCF7 cells assessed per mg protein at 20 ug/ml after 24 hrs (reference value: 11.20 +/- 1.36 U/mg of protein); type: functional
MCF7 [15] = assay: Effect on RNA level in human MCF7 cells assessed per 10 '6 cells at 20 ug/ml after 24 hrs (reference value: 11.50 +/- 0.70 ug/10^6 cells); type: functional; summary of the method: as §1
MCF7 [16] = assay: Effect on SOD level in human MCF7 cells assessed per mg protein at 20 ug/ml after 24 hrs (reference value: 27.61+/- 3.72 U/mg of protein); type: functional
MCF7 [17] = assay: Decrease in glutathione level in human MCF7 cells; type: functional, cell-based
MCF7 [18] = assay: Effect on glutathione level in human MCF7 cells assessed per mg protein at 2 ug/ml by Ellman method after 24 hrs (reference value: 39.82 +/- 4.20 nmol/mg of protein); type: functional
MCF7 [19] = assay: Effect on DNA level in human MCF7 cells assessed per 10 '6 cells at 5 ug/ml after 24 hrs (reference value: 6.80 +/- 0.70 ug/10^6 cells); type: functional; summary of the method: as §1
MCF7 [20] = assay: Decrease in glutathione peroxidase level in human MCF7 cells; type: functional, cell-based
MCF7 [21] = assay: Decrease in RNA level in human MCF7 cells assessed per 10 '6 cells after 24 hrs relative to control; type: functional, cell-based; summary of the method: as §1
MCF7 [22] = assay: Effect on DNA level in human MCF7 cells assessed per 10 '6 cells at 20 ug/ml after 24 hrs (reference value: 6.80 +/- 0.70 ug/10^6 cells); type: functional; summary of the method: as §1
MCF7 [23] = assay: Effect on CAT level in human MCF7 cells assessed per mg protein at 10 ug/ml after 24 hrs (reference value: 7.90+/- 0.67 U/mg of protein); type: functional
MCF7 [24] = assay: Decrease in DNA level in human MCF7 cells assessed per 10 '6 cells after 24 hrs relative to control; type: functional, cell-based; summary of the method: as §1
MCF7 [25] = assay: Increase in SOD level in human MCF7 cells; type: functional, cell-based
MCF7 [26] = assay: Effect on RNA level in human MCF7 cells assessed per 10 '6 cells at 2 ug/ml after 24 hrs (reference value: 11.50 +/- 0.70 ug/10^6 cells); type: functional; summary of the method: as §1
MCF7 [27] = assay: Effect on hydrogen peroxide level in human MCF7 cells assessed per mg protein at 10 ug/ml by Wolf's method after 24 hrs (reference value: 12.50 +/- 1.54 nmol/mg of protein); type: functional
MCF7 [28] = assay: Effect on SOD level in human MCF7 cells assessed per mg protein at 5 ug/ml after 24 hrs (reference value: 27.61+/- 3.72 U/mg of protein); type: functional
MCF7 [29] = assay: Effect on hydrogen peroxide level in human MCF7 cells assessed per mg protein at 20 ug/ml by Wolf's method after 24 hrs (reference value: 12.50 +/- 1.54 nmol/mg of protein); type: functional
MCF7 [30] = assay: Effect on glutathione peroxidase level in human MCF7 cells assessed per mg protein at 2 ug/ml after 24 hrs (reference value: 11.20 +/- 1.36 U/mg of protein); type: functional
MCF7 [31] = assay: Effect on glutathione peroxidase level in human MCF7 cells assessed per mg protein at 10 ug/ml after 24 hrs (reference value: 11.20 +/- 1.36 U/mg of protein); type: functional
MCF7 [32] = assay: Antiproliferative activity against human MCF7 cells after 24 hrs by MTT assay; type: functional, cell-based; conditions: for IC50: MCF7, 24 h
Summary of the method: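 MCF-7 cells (DMEM, 10% heat-inactivated FCS, penicillin/streptomycin, 37 °C, 5% CO2) plated at 0.65 × 10⁵ cells/well and given 24 h to attach. Exposed to compound or cisplatin at 2, 5, 10 or 20 µg/ml for 24 h at 37 °C. MTT added for 4 h, formazan dissolved in DMSO, absorbance read at 570 nm. Viability taken relative to untreated cells and IC50 derived.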

MCF7 [33] = assay: Effect on glutathione level in human MCF7 cells assessed per mg protein at 10 ug/ml by Ellman method after 24 hrs (reference value: 39.82 +/- 4.20 nmol/mg of protein); type: functional
MCF7 [34] = assay: Effect on hydrogen peroxide level in human MCF7 cells assessed per mg protein at 2 ug/ml by Wolf's method after 24 hrs (reference value: 12.50 +/- 1.54 nmol/mg of protein); type: functional
MCF7 [35] = assay: Effect on glutathione peroxidase level in human MCF7 cells assessed per mg protein at 5 ug/ml after 24 hrs (reference value: 11.20 +/- 1.36 U/mg of protein); type: functional
MCF7 [36] = assay: Increase in hydrogen peroxide level in human MCF7 cells; type: functional, cell-based

Structure (SMILES) | Activity (MCF7 [1]) | Activity (MCF7 [2]) | Activity (MCF7 [3]) | Activity (MCF7 [4]) | Activity (MCF7 [5]) | Activity (MCF7 [6]) | Activity (MCF7 [7]) | Activity (MCF7 [8]) | Activity (MCF7 [9]) | Activity (MCF7 [10]) | Activity (MCF7 [11]) | Activity (MCF7 [12]) | Activity (MCF7 [13]) | Activity (MCF7 [14]) | Activity (MCF7 [15]) | Activity (MCF7 [16]) | Activity (MCF7 [17]) | Activity (MCF7 [18]) | Activity (MCF7 [19]) | Activity (MCF7 [20]) | further results
Cc1nc(-n2ncc3c(S[C@@H]4O[C@H](CO)[C@@H](O)[C@H]4O)ncnc32)c2c3c(sc2n1)CCc1ccccc1-3 | 70.4 U/mg protein | 6.85 U/mg protein | 7.7 µg/10^6 cells | 5.35 U/mg protein | 40.12 nmol | 6 U/mg protein | 28.45 nmol | Dose-dependent effect | 8.9 µg/10^6 cells | 4.86 µg/10^6 cells | 110 U/mg protein | 30 nmol | 5.35 µg/10^6 cells | 5.4 U/mg protein | 7.22 µg/10^6 cells | 161 U/mg protein | Dose-dependent effect | 43.35 nmol | 5.16 µg/10^6 cells | Dose-dependent effect | Activity (MCF7 [21]): Dose-dependent effect; Activity (MCF7 [22]): 4.45 µg/10^6 cells; Activity (MCF7 [23]): 5.7 U/mg protein; Activity (MCF7 [24]): Dose-dependent effect; Activity (MCF7 [25]): Dose-dependent effect; Activity (MCF7 [26]): 9.5 µg/10^6 cells; Activity (MCF7 [27]): 35.85 nmol; Activity (MCF7 [28]): 80.2 U/mg protein; Activity (MCF7 [29]): 40.33 nmol; Activity (MCF7 [30]): 9 U/mg protein; Activity (MCF7 [31]): 6 U/mg protein; Activity (MCF7 [32]): Dose-dependent effect; IC50 (MCF7 [32]): 9.4 µg/mL (≈ 17.6 µM); Activity (MCF7 [33]): 33.11 nmol; Activity (MCF7 [34]): 21.23 nmol; Activity (MCF7 [35]): 6.6 U/mg protein; Activity (MCF7 [36]): Dose-dependent effect
CCOCCSc1ncnc2c1cnn2-c1nc(C)nc2sc3c(c12)-c1ccccc1CC3 | 85.7 U/mg protein | 5.2 U/mg protein | 6.5 µg/10^6 cells | 3.2 U/mg protein | 25 nmol | 4.5 U/mg protein | 30.5 nmol | Dose-dependent effect | 7 µg/10^6 cells | 3.75 µg/10^6 cells | 190 U/mg protein | 18.6 nmol | 4.6 µg/10^6 cells | 5.25 U/mg protein | 6.2 µg/10^6 cells | 251 U/mg protein | Dose-dependent effect | 30 nmol | 4.2 µg/10^6 cells | Dose-dependent effect | Activity (MCF7 [21]): Dose-dependent effect; Activity (MCF7 [22]): 3 µg/10^6 cells; Activity (MCF7 [23]): 4 U/mg protein; Activity (MCF7 [24]): Dose-dependent effect; Activity (MCF7 [25]): Dose-dependent effect; Activity (MCF7 [26]): 7.9 µg/10^6 cells; Activity (MCF7 [27]): 40 nmol; Activity (MCF7 [28]): 115 U/mg protein; Activity (MCF7 [29]): 55 nmol; Activity (MCF7 [30]): 7.35 U/mg protein; Activity (MCF7 [31]): 6 U/mg protein; Activity (MCF7 [32]): Dose-dependent effect; IC50 (MCF7 [32]): 6.4 µg/mL (≈ 13.5 µM); Activity (MCF7 [33]): 20.25 nmol; Activity (MCF7 [34]): 30.3 nmol; Activity (MCF7 [35]): 7 U/mg protein; Activity (MCF7 [36]): Dose-dependent effect
Cc1nc(-n2ncc3c(=O)[nH]cnc32)c2c3c(sc2n1)CCc1ccccc1-3 | 95.6 U/mg protein | 4 U/mg protein | 5.81 µg/10^6 cells | 2.3 U/mg protein | 18.66 nmol | 3.6 U/mg protein | 40.6 nmol | Dose-dependent effect | 6.4 µg/10^6 cells | 3 µg/10^6 cells | 240 U/mg protein | 16 nmol | 4.2 µg/10^6 cells | 2.65 U/mg protein | 5.25 µg/10^6 cells | 290 U/mg protein | Dose-dependent effect | 27.9 nmol | 3.8 µg/10^6 cells | Dose-dependent effect | Activity (MCF7 [21]): Dose-dependent effect; Activity (MCF7 [22]): 2.7 µg/10^6 cells; Activity (MCF7 [23]): 2.8 U/mg protein; Activity (MCF7 [24]): Dose-dependent effect; Activity (MCF7 [25]): Dose-dependent effect; Activity (MCF7 [26]): 7.6 µg/10^6 cells; Activity (MCF7 [27]): 52 nmol; Activity (MCF7 [28]): 126 U/mg protein; Activity (MCF7 [29]): 60.3 nmol; Activity (MCF7 [30]): 6.9 U/mg protein; Activity (MCF7 [31]): 3.11 U/mg protein; Activity (MCF7 [32]): Dose-dependent effect; IC50 (MCF7 [32]): 4.4 µg/mL (≈ 11.4 µM); Activity (MCF7 [33]): 17.7 nmol; Activity (MCF7 [34]): 32 nmol; Activity (MCF7 [35]): 5.5 U/mg protein; Activity (MCF7 [36]): Dose-dependent effect
